Assay results published in ChEMBL document CHEMBL1132720 (J Med Chem, 1999).
The source made the active and inactive calls. No cut-off for these calls is given here.

Columns and labels:
Assay type in all cases: functional, cell membranes
[1] = target: P2Y purinoceptor 1 (Meleagris gallopavo) (UniProt P49652); experiment: In vitro agonist activity at P2Y1 receptor in turkey erythrocyte membranes; No effect at 100 uM.
[2] = target: P2Y purinoceptor 1 (Meleagris gallopavo) (UniProt P49652); experiment: Antagonist activity for inhibition of PLC elicited by 10 nM 2-MeSADP at P2Y purinoceptor 1 in the turkey erythrocyte membranes; No effect
Outline: (§1)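 [3H]inositol-labeled turkey erythrocyte ghosts in pH 7.0 Hepes medium with 1 μM GTPγS were incubated 5 min at 30 °C with test nucleotide plus 10 nM 2-MeSADP. Total [3H]inositol phosphates were separated by anion-exchange. […] Maximal inhibition is 100 minus residual stimulation at the highest concentration; n = 3 unless stated. "No effect" means none at 100 μM.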

[3] = target: T1, P2Y purinoceptor 1 (Meleagris gallopavo, UniProt P49652); experiment: In vitro antagonist activity at P2Y1 receptor in turkey erythrocyte membranes.
Outline: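 [3H]inositol-labeled turkey erythrocyte ghosts in pH 7.0 Hepes medium with 1 μM GTPγS were incubated 5 min at 30 °C with test nucleotide plus 10 nM 2-MeSADP. Total [3H]inositol phosphates were separated by anion-exchange. Maximal inhibition is 100 minus residual stimulation at the highest concentration; n = 3 unless stated. "No effect" means none at 100 μM.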

[4] = target: P2Y purinoceptor 1 (Meleagris gallopavo) (UniProt P49652); experiment: Agonist activity for stimulation of PLC at P2Y purinoceptor 1 in the turkey erythrocyte membranes.
[5] = target: P2Y purinoceptor 1 (Meleagris gallopavo) (UniProt P49652); experiment: Antagonist activity for inhibition of PLC elicited by 10 nM 2-MeSADP at P2Y purinoceptor 1 in turkey erythrocyte membranes; outline: as §1
[6] = target: P2Y purinoceptor 1 (Meleagris gallopavo) (UniProt P49652); experiment: Antagonist activity for inhibition of PLC elicited by 10 nM 2-MeSADP at P2Y purinoceptor 1 in the turkey erythrocyte membranes; No effect, low potency; outline: as §1
[7] = target: T1, P2Y purinoceptor 1; experiment: Concentration at which 50% of the maximal effect (stimulation of PLC at P2Y1 receptor in the turkey erythrocyte membranes) is reached
[8] = target: T1, P2Y purinoceptor 1; experiment: Concentration at which 50% of the maximal effect (stimulation of PLC at P2Y1 receptor in the turkey erythrocyte membranes) is reached; Low potency agonist

Chain of P2Y purinoceptor 1 (Meleagris gallopavo) (P49652 whole entry): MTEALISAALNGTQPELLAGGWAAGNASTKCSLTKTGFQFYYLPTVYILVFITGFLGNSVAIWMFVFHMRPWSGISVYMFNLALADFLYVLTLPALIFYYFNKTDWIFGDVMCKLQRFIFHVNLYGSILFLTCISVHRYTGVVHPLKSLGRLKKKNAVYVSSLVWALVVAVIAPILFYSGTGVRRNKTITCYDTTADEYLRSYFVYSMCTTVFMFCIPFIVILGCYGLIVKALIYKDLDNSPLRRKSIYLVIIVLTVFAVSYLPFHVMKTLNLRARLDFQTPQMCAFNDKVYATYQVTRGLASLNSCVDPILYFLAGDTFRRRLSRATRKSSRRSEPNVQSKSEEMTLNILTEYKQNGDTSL
T1 sequence (P49652 whole entry): as above

Row | SMILES | Increase [1] | inhibition [2] | IC50 [3] [nM] | Increase [4] [%] | inhibition [5] [%] | inhibition [6] | EC50 [7] [nM] | EC50 [8]
1 | CCCSc1nc(NC)c2ncn([C@H]3C[C@H](OP(=O)(O)O)[C@@H](COP(=O)(O)O)O3)c2n1 | – | – | 449 | 7 | 94 | – | – | –
2 | Nc1ncnc2c1ncn2[C@@H]1CO[C@H](COP(=O)(O)O)[C@@H](OP(=O)(O)O)C1 | – | inactive | – | 100 | – | – | 2990 | –
3 | CNc1nc(N)nc2c1ncn2[C@@H]1C[C@H](COP(=O)(O)O)[C@@H](OP(=O)(O)O)C1 | – | – | 5420 | 26 | 74 | – | 6490 | –
4 | CNc1ncnc2c1ncn2[C@H]1C[C@@H]2OP(=O)(O)OP(=O)(O)OP(=O)(O)OP(=O)(O)OC[C@H]2O1 | – | – | 158 | 14 | 87 | – | 20 | –
5 | C=Cc1nc2c(N)ncnc2n1[C@H]1C[C@H](OP(=O)(O)O)[C@@H](COP(=O)(O)O)O1 | inactive | – | 30700 | – | 59 | – | – | –
6 | COP(=O)(O)OC[C@H]1O[C@@H](n2cnc3c(N)ncnc32)C[C@@H]1OP(=O)(O)OC | inactive | inactive | – | – | – | – | – | –
7 | CCCCCCSc1nc(NC)c2ncn([C@H]3C[C@H](OP(=O)(O)O)[C@@H](COP(=O)(O)O)O3)c2n1 | inactive | – | 3370 | – | 100 | – | – | –
8 | [N-]=[N+]=N[C@H]1[C@@H](OP(=O)(O)O)[C@H](n2cnc3c(N)ncnc32)O[C@@H]1COP(=O)(O)O | – | inactive | – | 46 | – | – | – | Partial agonist
9 | Nc1ncnc2c1ncn2[C@@H]1C[C@H](COP(=O)(O)O)[C@@H](OP(=O)(O)O)C1 | – | – | 2530 | 27 | 73 | – | 7210 | –
10 | Nc1ncnc2c1ncn2[C@H]1C[C@H](OP(=O)(O)O)[C@@H](COP(=O)(O)O)S1 | – | – | – | 56 | 38 | – | 12200 | –
11 | Nc1ncnc2c1ncn2[C@H]1C[C@H](O)[C@@H](COP(=O)(O)O)[S+]1[O-] (stereo partly specified) | inactive | inactive | – | – | – | – | – | –
12 | [N-]=[N+]=N[C@H]1[C@@H](OP(=O)(O)O)[C@H](n2cnc3c(N)ncnc32)O[C@@H]1COP(=O)(O)OP(=O)(O)OP(=O)(O)O | – | – | – | 49 | – | inactive | – | Partial agonist
13 | Nc1ncnc2c1ncn2[C@@H]1O[C@H](COP(=O)(O)O)[C@@H](OP(=O)(O)O)[C@H]1O | – | – | 14900 | 44 | 56 | – | 2340 | –
14 | C=CCSc1nc(NC)c2ncn([C@H]3C[C@H](OP(=O)(O)O)[C@@H](COP(=O)(O)O)O3)c2n1 | inactive | – | 475 | – | 97 | – | – | –
15 | CNc1ncnc2c1ncn2[C@H]1C[C@@H]2OP(=O)(O)OP(=O)(O)OC[C@H]2O1 | inactive | – | – | – | – | inactive | – | –
16 | Nc1ncnc2c1ncn2[C@H]1C[C@H](OP(=O)(O)O)[C@@H](COCP(=O)(O)O)O1 | – | – | 19600 | 22 | 78 | – | 27700 | –

More lines, now with the values ahead:

Row | Increase [1] | inhibition [2] | IC50 [3] [nM] | Increase [4] [%] | inhibition [5] [%] | inhibition [6] | EC50 [7] [nM] | EC50 [8] | SMILES
17 | inactive | inactive | – | – | – | – | – | – | O=c1ccn([C@H]2C[C@H](OP(=O)(O)O)[C@@H](COP(=O)(O)O)O2)c(=O)[nH]1
18 | inactive | – | 206 | – | 95 | – | – | – | CNc1nc(Cl)nc2c1ncn2[C@H]1C[C@H](OP(=O)(O)O)[C@@H](COP(=O)(O)O)O1
19 | inactive | inactive | – | – | – | – | – | – | COc1nc2c(N)ncnc2n1[C@H]1C[C@H](OP(=O)(O)O)[C@@H](COP(=O)(O)O)O1
20 | inactive | – | 980 | – | 94 | – | – | – | CCSc1nc(NC)c2ncn([C@H]3C[C@H](OP(=O)(O)O)[C@@H](COP(=O)(O)O)O3)c2n1
21 | inactive | – | – | – | – | inactive | – | – | CNc1nc2c(N)ncnc2n1[C@H]1C[C@H](OP(=O)(O)O)[C@@H](COP(=O)(O)O)O1
22 | inactive | inactive | – | – | – | – | – | – | Cc1cn([C@H]2C[C@H](OP(=O)(O)O)[C@@H](COP(=O)(O)O)O2)c(=O)[nH]c1=O
23 | – | – | 891 | 13 | 87 | – | 4440 | – | CNc1nc(I)nc2c1ncn2[C@H]1C[C@H](OP(=O)(O)O)[C@@H](COP(=O)(O)O)O1
24 | inactive | inactive | – | – | – | – | – | – | Nc1ccn([C@H]2C[C@H](OP(=O)(O)O)[C@@H](COP(=O)(O)O)O2)c(=O)n1
25 | inactive | – | > 100000 | – | – | inactive | – | – | CONc1ncnc2c1ncn2[C@H]1C[C@H](OP(=O)(O)O)[C@@H](COP(=O)(O)O)O1
26 | – | – | – | 19 | 80 | – | – | – | Nc1nc(Cl)nc2c1ncn2[C@H]1C[C@H](OP(=O)(O)O)[C@@H](COP(=O)(O)O)O1
27 | inactive | – | 14900 | – | 93 | – | – | – | Nc1nc2c(ncn2[C@H]2C[C@H](OP(=O)(O)O)[C@@H](COP(=O)(O)O)O2)c(=O)[nH]1
28 | – | – | 4590 | 16 | 84 | – | 1980 | – | CCSc1nc(N)c2ncn([C@H]3C[C@H](OP(=O)(O)O)[C@@H](COP(=O)(O)O)O3)c2n1
29 | inactive | inactive | – | – | – | – | – | – | O=c1[nH]c(=O)n([C@H]2C[C@H](OP(=O)(O)O)[C@@H](COP(=O)(O)O)O2)cc1F
30 | – | – | – | 53 | 46 | – | 1710 | – | CCCSc1nc(N)c2ncn([C@H]3C[C@H](OP(=O)(O)O)[C@@H](COP(=O)(O)O)O3)c2n1
31 | – | – | 1850 | 4 | 96 | – | – | – | CNc1nc(N)nc2c1ncn2[C@H]1C[C@H](OP(=O)(O)O)[C@@H](COP(=O)(O)O)O1
32 | – | – | 1890 | 22 | 78 | – | – | – | CSc1nc(N)c2ncn([C@H]3C[C@H](OP(=O)(O)O)[C@@H](COP(=O)(O)O)O3)c2n1
33 | – | – | 362 | 6 | 94 | – | – | – | CNc1nc(SC)nc2c1ncn2[C@H]1C[C@H](OP(=O)(O)O)[C@@H](COP(=O)(O)O)O1
34 | – | – | – | 12 | 87 | – | – | – | Nc1ncnc2c1ncn2[C@H]1C[C@H](OP(=O)(O)O)[C@@H](COP(=O)(O)O)O1
35 | inactive | – | 75100 | – | 53 | – | – | – | Cc1nc2c(N)ncnc2n1[C@H]1C[C@H](OP(=O)(O)O)[C@@H](COP(=O)(O)O)O1
36 | inactive | – | 904 | – | 96 | – | – | – | CNc1ccnc2c1ncn2[C@H]1C[C@H](OP(=O)(O)O)[C@@H](COP(=O)(O)O)O1
37 | inactive | – | – | – | – | inactive | – | – | CSc1nc2c(N)ncnc2n1[C@H]1C[C@H](OP(=O)(O)O)[C@@H](COP(=O)(O)O)O1
